According to the EternaBench riboswitch data:

System: MS2 coat protein
Test: apparent Kd, MS2 coat protein; higher = weaker binding; RNA-MaP array
Procedure, shortened: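 Apparent Kd values come from the median of binding-curve fits to single clusters. To obtain them, designed RNAs transcribed on an Illumina sequencing chip from sequenced DNA templates were incubated at room temperature with fluorescently labeled MS2 coat protein at 1.5 nM to 3 μM, with or without input ligand, for 0.8–1.5 h at the lowest and 10–20 min at the highest concentrations. Designs measured on fewer than 10 clusters were excluded.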

[1] = designed as: OFF switch for flavin mononucleotide, no ligand
[2] = ligand present: flavin mononucleotide, designed as: OFF switch for flavin mononucleotide
[3] = designed as: ON switch for flavin mononucleotide, no ligand
[4] = ligand present: flavin mononucleotide, designed as: ON switch for flavin mononucleotide
[5] = designed as: ON switch for theophylline, no ligand
[6] = ligand present: theophylline, designed as: ON switch for theophylline
[7] = designed as: OFF switch for tryptophan, no ligand
[8] = ligand present: tryptophan, designed as: OFF switch for tryptophan

Sequence	apparent Kd [1] [nM]	apparent Kd [2] [nM]	also measured
GCUCUGUCAGGAUAUAGGACGGCAACAGGCAAACUAAGCAACUAGAAGGGACAUGAGGAUCACCCAUGUAGCGC	9.33	9.2	
AUCAAGUCAGGAUAUGAACUAAAGAUGGAAAACGUAGCAAAACAGAAGGGACAUGAGGAUCACCCAUGUGGAAG	19.9	17	
CAUUACCAUGUUAGGAUAUCCUGCGGAAUUGCCCUGGAGAAGGAACAUGAGGAUCACCCAUGUGCACAAACAAC	17.6	26.1	
UAGAAAUCCUUGCAGGAUAUGUUGGAGUCUACAUGAGGAUCACCCAUGUUUAGUAGCAGGCGACGACAGAAGGGCAAUCUCAUGAU			apparent Kd [3]: 23.6 nM; apparent Kd [4]: 9.18 nM
UAGUAACAUGAGGAUCACCCAUGUCCGGAUACCAGACAUAUACCAGUCCCUUGGCAGCCGCCAGUUAAAAUCUAACACAAAAGUU			apparent Kd [5]: 46.2 nM; apparent Kd [6]: 21.5 nM
GCCUGACCCAUAGGAUAUCGCGUAGCUGCCGGCUACGACACAUGAGGAUCACCCAUGUAUCAAAUCGAGAAGGAUGAUCUGCAA			apparent Kd [3]: 272 nM; apparent Kd [4]: 168 nM
UCAAGGUCAGGAUAUUUAUACAGUCGAUUACGAGGAUGUCGAAAGAAGGGACAUGAGGAUCACCCAUGUGGUAC	43	57.7	
UGCGGCGAAGGAUAUUGACCAAAACACAUGAGGAUCACCCAUGUACUCAUAACAUGCUAACAAGAAGGUCGCGUAA	15.9	13.8	
AGCCUGGAAGCAGGAUAUGGGAUACAUGAGGAUCACCCAUGUAAGAUAAUAGGGCAACGAAGAAGCCAGAAGGGCUCGAGGUAA			apparent Kd [3]: 16.2 nM; apparent Kd [4]: 13.1 nM
CAUACGCCGCAGAAGGAAGGACAGACAUGAGGAUCACCCAUGUACACCGGUUUAUUGGGUGCACCUUAGGAUAUGCAAAAGAAC			apparent Kd [3]: 268 nM; apparent Kd [4]: 132 nM
AGUGGGUAUGGGCAGGAUAUACGUCGGGCGACAUGAGGAUCACCCAUGUUGGGCGGUGAAGUUGAGUAGAAGGGCCUCCGCCCGAA			apparent Kd [3]: 54.6 nM; apparent Kd [4]: 12.1 nM
GGGCGACUAGGAUAUACAGGAAGUUAAUGAGUGUCAAAGAAACAUGAGGAUCACCCAUGUAGAAGGAGUGCUAU	11.2	12.6	
GUAUAUACAUAGGAUAUGUCGGCCGGUUAUGCAACAGAAGGAUGUACAUGAGGAUCACCCAUGUCAAUUGGGAG	74.6	220	
AGGUCGAAACUAGGAUAUCUUCACUAUGUCAGAAGAGAAGGAGUAGAGCAUGACAGUGAUAGUACAUGAGGAUCACCCAUGUUA	18.8	15.7	
GUAAGACAUGAGGAUCACCCAUGUGUCGAUACCAGCCCUGCCUCUGGCCCUUGGCAGCGACUCGCACACCUCGCACUGCACAAGU			apparent Kd [5]: 54.9 nM; apparent Kd [6]: 73.2 nM
AUCAAUGAUCGACAUGAGGAUCACCCAUGUGCUUGGCGACUAAGAAGGGCCAGGCCACCAAGGCGGCAGGAUAUUAGUAGGACC	84.2	24.3	
AGAUUUUGCCAAGGAUAUUCGAUGCAUCAUGACAUGAGGAUCACCCAUGUAUAACGACUUGGGCUGAAGAAGGUGGACCAAGCU	11.8	12	
UAAGCACAUGAGGAUCACCCAUGUAAGGAUAUCCGAUCAUGCAAUCCGGAGAUCACAAGGAGAAGGUACAUGCA	29.6	33.3	
AAUAUUAACGUCAGGAUAUGCCAUUCCCGUUGGCGGCAGAAGGGACAUGAGGAUCACCCAUGUGAAAACGUCAC	16.9	25.6	
GUAACUCAGGUCAGGAUAUUCGAGUAAGGGAAAACGAAGAAGGGACAUGAGGAUCACCCAUGUAACACGACUAU	18.1	86.3	
GAUCUGUGAGGAUAUUGUUAGAGCAUUCAACCAUCGAAUGCCAAGAAGGCACAUGAGGAUCACCCAUGUAGACA	7.9	10.4	
AAACAAGUAGGAUAUACAUGAGGAUCACCCAUGUAUUGUGAGGAUAGUACUGUACCAUGUAGAAGGACUCCGGA	10.7	9.12	
AAGACGGUUCAGAAGGUCUCUAAGCAGGUUACAGAAGGAUAUGAUGCGGACACAUGAGGAUCACCCAUGUUCUAGGGUACCCUA			apparent Kd [3]: 22.1 nM; apparent Kd [4]: 19 nM
GCACAACAUGAGGAUCACCCAUGUCGAGAUACCAGAACAUAUAUAUUCCCUUGGCAGCUCACACCUUUAAUGUAAAAUUCUUUGG			apparent Kd [5]: 12.7 nM; apparent Kd [6]: 14.5 nM
CGGUCCACUGAGAAGGCUCACUCCAUGCCGAGGAGAGGAUAUCAAACCUAUAUUGCACGCAGCGAACAUGAGGAUCACCCAUGU			apparent Kd [3]: 11 nM; apparent Kd [4]: 8.73 nM
AUGGAACAUGAGGAUCACCCAUGUUAGGAUAUCGGCGAAGGGAGUUUUAUACUCACUGCGAGAAGGAACGUGAC	25.2	18.7	
AUGGAACAUGAGGAUCACCCAUGUGAUGAUACCAGAUUAACGCUUAUCCCUUGGCAGCAUGUCCGCCCUCAACCUGUGGCGUAUU			apparent Kd [5]: 22.2 nM; apparent Kd [6]: 26.1 nM
AGCUCGACUCGCAGCUGGAUGCCCGCUUGCCGAGGACCGGUACGGCCGCCACUCGUCACUCGACAUGAGGAUCACCCAUGUGAUA			apparent Kd [7]: 88.3 nM; apparent Kd [8]: 45.6 nM

Sequence	apparent Kd [1] [nM]	apparent Kd [2] [nM]	also measured
UAUUGGAUAGGAUAUACAUGAGGAUCACCCAUGUUUUCAUUGGACGAGGACGCUCUUCGUAGAAGGAUCGGCUA	10.8	10.2	
UGACACAUGAGGAUCACCCAUGUUGGGUAAUGUUAACGUACAAGAAGGGCAGCCGGCCGGACGUUGCAGGAUAUUGUAGCGCGA	41.7	31.1	
AUUUCAAACAUGAGGAUCACCCAUGUCAAGUUUGAGCAACUAAGAAGGUCAGAUCCAUAAGCACUGAAGGAUAUUAAGAGGUAC	31.8	22	
UACCCAUUAGAGAAGGUUGACGCCCUAGUUGUCAAAGGAUAUCUCCUCGAGGCUACACAUGAGGAUCACCCAUGUUCACAGGUC	9.35	8.92	
AAUGGACGAGGAUAUACAUGAGGAUCACCCAUGUCACAGUGGGCUCACCGUUCGGGUAGUAGAAGGCGUUUCUA	107	282	
CACCCGUCGACUUAGGAUAUACUGUUGUGAACAUGAGGAUCACCCAUGUAUUAAGCUAGAACGAAGUAGAAGGAAGUUUUCCUUGC			apparent Kd [3]: 15.6 nM; apparent Kd [4]: 13.1 nM
GGGCCACCUCUAACAUGAGGAUCACCCAUGUUCGUCGGUUCCGAGGAUAUGUCUAGACGUAACGGACAGAAGGCGGUCCGGCUG	26.2	81	
AUCAUAAGAGUAGGAUAUCGACAUGAGGAUCACCCAUGUACCUUGGAUGACCGCUAAUGGUUUAUCGAGAAGGACUUUUCCUCC	8.2	10.2	
GAUGGCCUAGGAUAUACGCGUUGGUUGGCUCGUCACGAUACACAUGAGGAUCACCCAUGUAGAAGGAGGAGAGU	10.5	11.7	
AAAAUUCUAGUGAGGAUAUGGUACGUUGUAGUAAGCCAGAAGGCACAUGAGGAUCACCCAUGUAUAAUGGACGA	31.1	148	
CUGCGCUCGAAGAAGGGCUGCCACAUGAGGAUCACCCAUGUCACUGACACCGAAGUUAGAAAGUAGCAGGAUAUUCAGGGUCCU			apparent Kd [3]: 49.2 nM; apparent Kd [4]: 32.4 nM
UCCCAGCAAGGAUAUACAUGAAAAGGUAAAGAAGAAAAGAAACAUGAGGAUCACCCAUGUAGAAGGUGCAAGAG	15.5	18.4	
UAGAUCCCAGUCAGGAUAUCCAGGGAGAAUAGGAGGGAGAAGGGACAUGAGGAUCACCCAUGUAUGCGACUACC	7.91	8.92	
UGCCUAUACCAGAAGGGCGUACGGGAAAACAUGAGGAUCACCCAUGUGAGAUCAUCAUCGCUAGCGCAGGAUAUGGAAGUUCGG	25	29.4	
GCCUAUAUUGUCAGGAUAUGCAUAAAGGAAAAGAAGCAGAAGGGACAUGAGGAUCACCCAUGUUACAGCCAAUA	6.84	12.6	
CCACUACAUGAGGAUCACCCAUGUCAGGAUAUCAACCACGCCUCUCCUUGGACGUAGAUGAGAAGGGACGUGGG	16.7	28.2	
GUCGUAGGCUAAGGAUAUAGUGAAAGAGUGAAGGCCUGAUCAGACAUGAGGAUCACCCAUGUGAACUAGAAGGUAGGCAAGGCU	13.5	12.5	
UCUCAUCAGUAGAAGGGCAGACCCUAACAAGGUGCAGGAUAUACUCUAAGUCCUACAUGAGGAUCACCCAUGUCAUAUAUCGGG	323	196	
AUCGCAGAUGUAAGGAUAUUAGUGUAGCAACGGUCAAAGAAGGAACAUGAGGAUCACCCAUGUGGUAGAUAAAU	19	15.2	
CGAAUAUAGGCUACGUGUCAUUGAGGCGAUACCAGAUUAUGCCAGAUCCCUUGGCAGCGCCAAACAUGAGGAUCACCCAUGUUCA			apparent Kd (designed as: OFF switch for theophylline, no ligand): 22.1 nM; apparent Kd (ligand present: theophylline, designed as: OFF switch for theophylline): 29.3 nM
AAUAAGAAAGGAUAUACAGAGGAUAAACUAAUAAAUAAAGGACAUGAGGAUCACCCAUGUAGAAGGUUCAAAAU	11.9	11.7	
CGUGAUACUGGUAUACUCUGAAGAUCAAUUCGAGGACCGGUACGGCCGCCACUCGUUAGUAGACAUGAGGAUCACCCAUGUUAGU			apparent Kd [7]: 20 nM; apparent Kd [8]: 22.5 nM
GAAGACAUGAGGAUCACCCAUGUUACACACCGAGGACCGGUACGGCCGCCACUCGUAGGCCCUCGGCUCACCUGAGAUCCGCAUC			apparent Kd (designed as: ON switch for tryptophan, no ligand): 23.8 nM; apparent Kd (ligand present: tryptophan, designed as: ON switch for tryptophan): 22.6 nM
CUCCUACAUGAGGAUCACCCAUGUGAGGAUAUCUCCCAGUGGGAAUAGUUUCCAUGGAAGAGAAGGCACAGUGA	24.4	30.9	
CAAGUCGGCAAGGAUAUGAAACGUAUUACAGAUUCAGAAGGUGCUACAUGAGGAUCACCCAUGUGGUCAAUACC	6.76	13.1	
AGUGUAUACAAGAAGGAACAUGGACUAGGAUUGUUAGGAUAUUGCAUAAACAUGAGGAUCACCCAUGUGCGACACGCCCACAUC			apparent Kd [3]: 35.4 nM; apparent Kd [4]: 21.7 nM
UCUGUGAUUCAAGGAUAUAAGUCGAGUGCUUGCUUAGAAGGUGACGAACAUGAGGAUCACCCAUGUGCUUUAUUCUUAUGCAUC	29.2	25.6	
